In ChEMBL document CHEMBL1828575, “Design, synthesis and antiproliferative activities of biarylolefins based on polyhydroxylated and carbohydrate scaffolds” (Eur J Med Chem, 2011):

What was measured:
Assay type in all cases: functional
[1] = test system: DU-145; experiment: Cytotoxicity against human DU145 cells assessed as cellular growth at 10 uM after 48 hrs by SRB assay
Summary of the method: (§1)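 NCI60 single-dose screen of cells in RPMI 1640 with 5% FBS and 2 mM L-glutamine, preincubated 24 h at 37 °C, 5% CO₂. Cells were then exposed 48 h to compound added from DMSO stock. TCA-fixed, stained with 0.4% SRB in 1% acetic acid, dye solubilised in 10 mM Tris base and read at 515 nm. Growth is given as percent of untreated control.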

[2] = test system: KM12; experiment: Cytotoxicity against human KM12 cells assessed as cellular growth at 10 uM after 48 hrs by SRB assay; summary of the method: as §1
[3] = test system: NCI-H522; experiment: Cytotoxicity against human NCI-H522 cells assessed as cellular growth at 10 uM after 48 hrs by SRB assay
Summary of the method: (§2)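 NCI-60 panel lines grown in RPMI 1640 with 5% FBS and 2 mM L-glutamine. Plated at 5000–40,000 cells/well and preincubated 24 h at 37 °C, 5% CO₂, with time-zero plates fixed in TCA. Compounds, dissolved in DMSO and diluted in medium, were applied for 48 h. Cells were TCA-fixed (10% final for adherent, 16% for suspension) and stained with 0.4% SRB in 1% acetic acid. Dye was solubilised in 10 mM Tris base and read at 515 nm; growth was expressed as a percentage of untreated control.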

[4] = test system: RPMI-8226; experiment: Cytotoxicity against human RPMI8226 cells assessed as cellular growth at 10 uM after 48 hrs by SRB assay; summary of the method: as §2
[5] = test system: HOP-62; experiment: Cytotoxicity against human HOP62 cells assessed as cellular growth at 10 uM after 48 hrs by SRB assay; summary of the method: as §1
[6] = test system: EKVX; experiment: Cytotoxicity against human EKVX cells assessed as cellular growth at 10 uM after 48 hrs by SRB assay; summary of the method: as §1
[7] = test system: U-251; experiment: Cytotoxicity against human U251 cells assessed as cellular growth at 10 uM after 48 hrs by SRB assay; summary of the method: as §2
[8] = test system: M14; experiment: Cytotoxicity against human M14 cells assessed as cellular growth at 10 uM after 48 hrs by SRB assay; summary of the method: as §1
[9] = test system: OVCAR-5; experiment: Cytotoxicity against human OVCAR5 cells assessed as cellular growth at 10 uM after 48 hrs by SRB assay; summary of the method: as §2
[10] = test system: NCI/ADR-RES; experiment: Cytotoxicity against human NCI/ADR-RES cells assessed as cellular growth at 10 uM after 48 hrs by SRB assay; summary of the method: as §2
[11] = test system: BT-549; experiment: Cytotoxicity against human BT549 cells assessed as cellular growth at 10 uM after 48 hrs by SRB assay; summary of the method: as §1
[12] = test system: MDA-MB-468; experiment: Cytotoxicity against human MDA-MB-468 cells assessed as cellular growth at 10 uM after 48 hrs by SRB assay; summary of the method: as §2
[13] = test system: KM12; experiment: Antitumor activity against human KM12 cells after 48 hrs by SRB assay; conditions: KM12, 48 h
Summary of the method: (§3)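 NCI60 panel in RPMI 1640 with 5% FBS and 2 mM L-glutamine. Cells were plated at 5000–40,000/well by doubling time, held 24 h, then time-zero plates were TCA-fixed. Five concentrations (10-fold or half-log dilutions of DMSO stocks) were applied for 48 h at 37 °C, 5% CO2. Cells were fixed with cold TCA (10% final adherent, 16% suspension) and stained with 0.4% SRB. Bound dye was dissolved in 10 mM Tris and read at 515 nm. GI50, TGI and LC50 were calculated per line.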

[14] = test system: MDA-MB-435; experiment: Antitumor activity against human MDA-MB-435 cells after 48 hrs by SRB assay; conditions: MDA-MB-435, 48 h; summary of the method: as §3
[15] = test system: RXF 393; experiment: Antitumor activity against human RXF393 cells after 48 hrs by SRB assay; conditions: RXF 393, 48 h; summary of the method: as §3
[16] = test system: T47D; experiment: Antitumor activity against human T47D cells after 48 hrs by SRB assay
Summary of the method: (§4)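 NCI60 panel cells grown in RPMI 1640 with 5% FBS and 2 mM L-glutamine, plated at 5000–40,000 cells/well and preincubated 24 h at 37 °C, 5% CO₂. Compound was added from DMSO at five concentrations, 10-fold or 1/2 log dilutions, then incubated 48 h.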

[17] = test system: DU-145; experiment: Antitumor activity against human DU145 cells after 48 hrs by SRB assay; conditions: DU-145, 48 h; summary of the method: as §3
[18] = test system: TK-10; experiment: Antitumor activity against human TK10 cells after 48 hrs by SRB assay; conditions: TK-10, 48 h; summary of the method: as §4
[19] = test system: SN12C; experiment: Antitumor activity against human SN12C cells after 48 hrs by SRB assay; summary of the method: as §4
[20] = test system: CAKI-1; experiment: Antitumor activity against human Caki1 cells after 48 hrs by SRB assay; conditions: CAKI-1, 48 h; summary of the method: as §3
[21] = test system: UACC-62; experiment: Antitumor activity against human UACC62 cells after 48 hrs by SRB assay; conditions: UACC-62, 48 h; summary of the method: as §4
[22] = test system: NCI-H460; experiment: Antitumor activity against human NCI-H460 cells after 48 hrs by SRB assay; conditions: NCI-H460, 48 h; summary of the method: as §3
[23] = test system: A549; experiment: Antitumor activity against human A549 cells after 48 hrs by SRB assay; conditions: A549, 48 h; summary of the method: as §3
[24] = read-out: LC50 (the source's name)
[25] = read-out: pLC50 (the source's name) (converted)

Which results are given for COc1ccc(/C(=C2/O[C@@H]([C@H]3COC(C)(C)O3)[C@H]3OC(C)(C)O[C@@H]23)c2cc(OC)c(OC)c(OC)c2)cc1O?
Activity [1]: 34.8%; Activity [2]: 26.71%; Activity [3]: 43.38%; Activity [4]: 63.56%; Activity [5]: 48.49%; Activity [6]: 90.16%; Activity [7]: 46.2%; Activity [8]: 7.95%; Activity [9]: 95.38%; Activity [10]: 10.1%; Activity [11]: 57.66%; Activity [12]: 96.42%; GI50 [13]: 3.99 µM; LC50 [13]: > 100 µM; TGI [13]: > 100 µM; GI50 [14]: 1.48 µM; TGI [14]: 3.7 µM; CC50 [14, 24]: > 100 µM; GI50 [15]: 2.12 µM; TGI [15]: 5.89 µM; CC50 [15, 24]: 29.8 µM; GI50 ([16]; read-out: GI50): 2.51 µM; CC50 [16, 24]: > 100 µM; TGI ([16]; read-out: TGI): > 100 µM; GI50 ([16]; read-out: pGI50 (converted)): 25.1 µM; CC50 [16, 25]: > 100 µM; TGI ([16]; read-out: pTGI (converted)): > 100 µM; GI50 ([17]; read-out: GI50): 3.29 µM; CC50 [17, 24]: > 100 µM; TGI ([17]; read-out: TGI): 13.8 µM; GI50 ([17]; read-out: pGI50 (converted)): 3.31 µM; CC50 [17, 25]: > 100 µM; TGI ([17]; read-out: pTGI (converted)): 13.2 µM; GI50 ([18]; read-out: GI50): 2.94 µM; CC50 [18, 24]: > 100 µM; TGI ([18]; read-out: TGI): 81.4 µM; GI50 ([18]; read-out: pGI50 (converted)): 23.4 µM; CC50 [18, 25]: > 100 µM; TGI ([18]; read-out: pTGI (converted)): 61.7 µM; GI50 ([19]; read-out: GI50): 5.82 µM; CC50 [19, 24]: > 100 µM; TGI ([19]; read-out: TGI): > 100 µM; GI50 ([19]; read-out: pGI50 (converted)): 5.62 µM; CC50 [19, 25]: > 100 µM; TGI ([19]; read-out: pTGI): > 100 µM; GI50 ([20]; read-out: GI50): 3.73 µM; CC50 [20, 24]: 29.8 µM; TGI ([20]; read-out: TGI): > 100 µM; GI50 ([20]; read-out: pGI50 (converted)): 37.2 µM; CC50 [20, 25]: > 100 µM; TGI ([20]; read-out: pTGI (converted)): > 100 µM; GI50 ([21]; read-out: GI50): 5.79 µM; CC50 [21, 24]: > 100 µM; TGI ([21]; read-out: TGI): > 100 µM; GI50 ([21]; read-out: pGI50 (converted)): 57.5 µM; CC50 [21, 25]: > 100 µM; TGI ([21]; read-out: pTGI (converted)): > 100 µM; GI50 ([22]; read-out: GI50): 4.31 µM; CC50 [22, 24]: > 100 µM; TGI ([22]; read-out: TGI): > 100 µM; GI50 ([22]; read-out: pGI50 (converted)): 4.27 µM; CC50 [22, 25]: > 100 µM; TGI ([22]; read-out: pTGI): > 100 µM; GI50 ([23]; read-out: GI50): 2.32 µM; CC50 [23, 24]: > 100 µM; TGI ([23]; read-out: TGI): > 100 µM; GI50 ([23]; read-out: pGI50 (converted)): 23.4 µM; CC50 [23, 25]: > 100 µM; TGI ([23]; read-out: pTGI (converted)): > 100 µM
